In ChEMBL document CHEMBL1143310, “Design, synthesis, and biological evaluation of fluorinated analogues of salicylihalamide” (J Med Chem, 2009):
Activity calls are given as the source filed them. The calls are words filed in the database; no cut-off is given here.

Tests used:
COS-7 = assay: Inhibition of V-ATPase activity in african green monkey COS7 cells assessed as increase in luminal pH of lysosomes at 1 uM after 5 hrs by fluorescent microscopy; assay type: cell-based; settings: Chlorocebus aethiops
How it was run: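 COS-7 cells grown in DMEM with 10% FCS at 37 °C in 5% CO2 on poly-L-lysine coverslips overnight. Compound added at 1 µM final for 5 h at 37 °C. Cells then loaded 1 min with LysoSensor Green DND-189 (1 µM final) and washed with HBSS. Lysosomal fluorescence imaged by microscopy with a cooled CCD camera. Duplicate experiments.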

[1] = Inhibition of proton transport activity of V-ATPase in pig adrenal chromaffin granule membrane by fluorescent quenching measurement; design: species or system Sus scrofa
How it was run: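 Porcine adrenal chromaffin granule membranes (50 µg protein) in 0.3 M sucrose, 40 mM KCl, 5 mM tricine, pH 8.0, with ACMA and valinomycin, preincubated 10 min at 37 °C. Compound added in DMSO (0.1% final), 3 min at 37 °C. MgATP added for 2 min, then FCCP. ACMA fluorescence quenching read. Activity taken as % of DMSO control, in triplicate with SD. IC50 derived graphically from log-concentration plots.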

[2] = Cytotoxicity against human NCI60 cells; assay type: functional
[3] = Cytotoxicity against human melanoma cells; assay type: functional; settings: Melanoma cell
[4] = Inhibition of V-ATPase activity in bovine […] chromaffin granule membrane; design: species or system Bos taurus
[5] = Cytotoxicity against african green monkey COS7 cells at 1 uM after 5 hrs by trypan blue exclusion test; assay type: cell-based; settings: chlorocebus aethiops, cos-7, 5 h
How it was run: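 COS-7 cells were cultured on poly-L-lysine coverslips and exposed to compound at 1 µM final for 5 h at 37 °C. Intact or treated cells were soaked in PBS with 0.3% trypan blue. Viability was judged by dye exclusion under bright-field and phase-contrast microscopy.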

| Structure (SMILES) | Activity (COS-7) | IC50 [1] [nM] | GI50 [2] [nM] | GI50 [3] [nM] | IC50 [4] [nM] | Activity [5] |
| --- | --- | --- | --- | --- | --- | --- |
| CC/C=C\C=C/C(=O)N/C=C/C[C@H]1C[C@@H](O)[C@@H](C)C/C=C/Cc2ccc(F)c(O)c2C(=O)O1 [4-19F-SALICYLIHALAMIDE A] | Active | 2 | – | – | – | – |
| CC/C=C\C=C/C(=O)N/C=C\C[C@H]1C[C@@H](O)[C@@H](C)C/C=C/Cc2ccc(F)c(O)c2C(=O)O1 [4-19F-SALICYLIHALAMIDE B] | Active | 10 | – | – | – | – |
| CC/C=C\C=C/C(=O)N/C=C/C[C@H]1C[C@@H](O)[C@@H](C)C/C=C/Cc2cccc(O)c2C(=O)O1 [SALICYLIHALAMIDE A] | Active | < 1 | 15 | 7 | 1 | Non-toxic |
| CC/C=C\C=C/C(=O)N/C=C\C[C@H]1C[C@@H](O)[C@@H](C)C/C=C/Cc2cccc(O)c2C(=O)O1 [SALICYLIHALAMIDE B] | Active | 30 | – | – | – | Non-toxic |
